# Screens (PubChem)
# Sampled rows, rich in hits. Any-hit rate of the full collection: about 1.5%.
# ERAP1 HTS inh – blocks human ERAP1 aminopeptidase activity. recombinant ERAP1, Leu-AMC fluorescence, 60 min. inhibition, % at 10.7 µM. hit rate 0.15% among 340,000. AID 652197;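 active means mean replicate inhibition of at least 30%, or all replicates individually reaching that 30% level; inactive means mean below 30% and not every replicate reaching it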
# RAD52 inh – RAD52 (human) annealing inhibition; P43351; recombinant RAD52 DNA annealing, FRET fluorescence; inhibition, % at 18.7 µM; hit rate 0.46% among 360,000; AID 651710;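 active means every replicate showing at least 50% inhibition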
# AF4-AF9 inh – MLL-AF4/AF9 protein interaction inhibition; P42568; hit rate 0.47% among 350,000; AlphaScreen, biotin-AF4 peptide binding to FLAG-AF9; inhibition, % at 10 µM;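 active means every replicate reaching a set inhibition limit, whatever the replicate mean, cut at about 25% in these data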
# S100A4 inh HTS – inhibitors of human S100A4 binding to myosin IIA peptide; S100A4/TAMRA-MyoIIA peptide fluorescence polarization; inhibition, % at 10.7 µM; hit rate 0.14% among 360,000;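 active means mean inhibition of at least 70% across replicates, with every replicate also reaching that level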
#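 Assay system: human S100A4 monomer with TAMRA-labelled myosin IIA peptide / Buffer or medium: Calcium-containing HEPES buffer, pH 7.2 / Reagent: TAMRA-labelled myosin IIA heavy-chain peptide probe, 5 nM / Compound: one dose per compound / Timing: polarization read 5 min after assay mix addition, stable 5–60 min / Benchmarks: neutral control DMSO, positive control TFP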
# GSIS activator – GLuc luminescence reporter in INS-1E cells, primary screen for activators of glucose-dependent secretion of insulin; INS-1E GLuc reporter insulin secretion, 2-3 h; hit rate 0.61% among 370,000; activation, % at 16.6 µM; AID 743287;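 active means lowest replicate activation of at least 40%, so every replicate reaches that level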
# Hits are given with their value; – = inactive; · = no result shown.
SMILES,ERAP1 HTS inh,RAD52 inh,AF4-AF9 inh,S100A4 inh HTS,GSIS activator
C[C@@H]1CN([C@H](C)CO)C(=O)Cc2cc(N(C)C)ccc2O[C@@H]1CN(C)Cc1ccc(-c2ccccc2)cc1,–,–,44,–,–
Nc1nc(N)nc(-c2ccc(Cl)cc2)n1,·,·,·,·,47
Cc1cccc(C(=O)NCc2nnc(SCC(=O)N3CCN(c4ccccc4)CC3)n2C)c1,·,·,·,·,–
O=C(Nc1ncn[nH]1)c1ccc(Cl)c(Cl)c1,–,–,–,–,44.0
COc1ccc(C(=O)Nc2ccccc2C(=O)NCc2cccnc2)cc1OC,–,–,–,–,41
CN(C)C(=O)c1cccc(-c2ccc3c(c2)[C@@H]2[C@@H](CCN2C(=O)c2cccnc2)[C@@H](CO)N3)c1,·,·,·,·,–
CCN1CCSc2ccc(C(=O)NCc3ccccc3C)cc21,–,–,49,–,–
CC(C)(C)[C@@H]1C=C(C(=O)Nc2ccccc2)O[C@H](OCc2ccc(CO)cc2)C1,–,–,–,98.0,–
C[C@@H]1CN([C@@H](C)CO)C(=O)Cc2cc(N(C)C)ccc2O[C@H]1CN(C)Cc1ccc(C(F)(F)F)cc1,–,–,43,–,–
CCOC(=O)C1=C(COC(=O)/C=C/c2ccc(OCC)c(OC)c2)NC(=O)NC1C (stereo not given),–,–,–,–,89.8
CC(C)NC(=O)C1C(c2ccc(C(F)(F)F)cc2)=Nc2ccccc2N1C(=O)c1ccco1 (stereo not given),43.6,–,–,–,–
COc1ccc(C(=O)NC2CCCc3ccccc32)cc1 (stereo not given),–,–,–,–,–
COCCOC(=O)C1=C(C)NC(=O)N(C(C)=O)C1c1ccc(Cl)cc1 (stereo not given),·,·,·,·,55.7
COc1cc(OC)c(C(=O)OCCCOC(=O)c2cc(OC)c(OC)cc2OC)cc1OC,–,–,–,–,–
CCCCCCCCN1C(=O)[C@@H](CC(=O)N2CCN(C(=O)c3ccco3)CC2)C[C@@]2(C(=O)OC)C1=C[C@H](C(C)(C)C)O[C@@H]2C,–,–,–,–,·
Cc1noc(C)c1NC(=O)N(C)C[C@@H]1Oc2c(NS(=O)(=O)c3ccc(Cl)cc3)cccc2C(=O)N([C@H](C)CO)C[C@H]1C,–,–,–,–,–
COc1cccc(C(=O)OCCCOC(=O)c2cccc(OC)c2OC)c1OC,–,–,–,–,42
COc1ccc(N2CC(C(=O)N3CCc4ccccc43)CC2=O)cc1 (stereo not given),–,–,–,–,66.4
COc1ccc(CN(C)C[C@H]2OCCCC[C@H](C)Oc3ccc(NS(=O)(=O)c4ccc(OC)cc4)cc3C(=O)N([C@H](C)CO)C[C@@H]2C)cc1,·,·,·,·,–
COc1cc(NCCCNC(C)C)c2nccc(C)c2c1,–,60,–,–,–
CC1CCN(CC(O)Cn2c3ccccc3c3ccccc32)CC1 (stereo not given),–,–,–,–,–
CN1C(=O)c2cc(NC(=O)Nc3ccc(Cl)cc3)ccc2OC[C@@H]2O[C@@H](CC(=O)NCCN3CCCCC3)CC[C@@H]21,–,57,–,–,–
COCC(=O)Nc1ccc2c(c1)[C@@H]1C[C@H](CC(=O)NC3CCCCC3)O[C@@H](CO)[C@@H]1O2,–,–,–,–,–
CCOC(=O)c1ccc(NC(=O)c2ccccc2[N+](=O)[O-])cc1,·,·,·,·,–
CCCCCCSc1cc(-c2nc3cnccn3c2NCCCC)ccc1OC,–,–,·,–,108
SMILES,ERAP1 HTS inh,RAD52 inh,AF4-AF9 inh,S100A4 inh HTS,GSIS activator
CCCC(=O)Nc1ccc2c(c1)OC[C@@H](C)N(Cc1ccncc1)C[C@H](C)[C@H](OC)CN(C)C2=O,–,–,–,121.0,–
CC(=O)Nc1ccc2c(O)cc(S(=O)(=O)O)cc2c1,–,–,–,–,–
CCn1c(SCC(=O)N/N=C/c2ccc(O)c(OC)c2)nc2ccccc21,–,–,–,–,–
CC(=O)Nc1cccc2c1O[C@H](CN(C)C(C)=O)[C@@H](C)CN(C)C2=O,·,·,·,·,–
CC(=O)Nc1cccc(/C(C)=N/NC(=S)NC(C)C)c1,–,–,–,–,–
CCCCNC(=S)Nc1ccc2cn[nH]c2c1,–,–,–,–,–
CCCCCCCCCCCCCCCC[n+]1ccc(C(N)=O)cc1,·,·,·,·,–
